The source made the active and inactive calls. The calls are words filed in the database; no cut-off is given here.
Assays:
Vasopressin V2 receptor = Vasopressin V2 receptor (Homo sapiens, UniProt P30518); assay: Displacement of [3H]AVP from human vasopressin V2 receptor expressed in CHO cells by scintillation counting; type: cell-based
Method in brief: (§1)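 Ki from radioligand displacement at the human receptor, run per a previously published protocol; each value is the mean of at least two experiments.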

[1] = Intrinsic clearance in rat liver microsomes measured up to 40 mins by HPLC-MS method; type: ADME, Microsome
Method in brief: (§2)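 Intrinsic clearance determined by liver microsome incubation using a previously published procedure, reported in µL/min/mg; each value is the mean of at least two experiments.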

[2] = Intrinsic clearance in human liver microsomes measured up to 40 mins by HPLC-MS method; type: ADME, Microsome; method in brief: as §2
Oxytocin receptor = biological target: T1, Oxytocin receptor (Homo sapiens, UniProt P30559); assay: Displacement of radiolabeled oxytocin from human oxytocin receptor expressed in CHO cells by scintillation counting; type: cell-based; method in brief: as §1
T1 sequence (P30559 whole entry): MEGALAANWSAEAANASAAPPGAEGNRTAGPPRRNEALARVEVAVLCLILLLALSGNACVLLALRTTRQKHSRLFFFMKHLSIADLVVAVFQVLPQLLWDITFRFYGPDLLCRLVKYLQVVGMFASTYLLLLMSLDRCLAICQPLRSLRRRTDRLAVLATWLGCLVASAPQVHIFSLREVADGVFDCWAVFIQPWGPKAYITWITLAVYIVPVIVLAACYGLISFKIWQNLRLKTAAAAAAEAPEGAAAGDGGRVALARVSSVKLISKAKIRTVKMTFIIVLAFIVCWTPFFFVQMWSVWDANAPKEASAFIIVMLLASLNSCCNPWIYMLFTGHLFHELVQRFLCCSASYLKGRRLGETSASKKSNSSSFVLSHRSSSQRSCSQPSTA

Vasopressin V1b receptor = biological target: T2, Vasopressin V1b receptor (Homo sapiens, UniProt P47901); assay: Displacement of [3H]AVP from human vasopressin V1b receptor expressed in CHO cells by scintillation counting; type: cell-based
T2 sequence (P47901 whole entry): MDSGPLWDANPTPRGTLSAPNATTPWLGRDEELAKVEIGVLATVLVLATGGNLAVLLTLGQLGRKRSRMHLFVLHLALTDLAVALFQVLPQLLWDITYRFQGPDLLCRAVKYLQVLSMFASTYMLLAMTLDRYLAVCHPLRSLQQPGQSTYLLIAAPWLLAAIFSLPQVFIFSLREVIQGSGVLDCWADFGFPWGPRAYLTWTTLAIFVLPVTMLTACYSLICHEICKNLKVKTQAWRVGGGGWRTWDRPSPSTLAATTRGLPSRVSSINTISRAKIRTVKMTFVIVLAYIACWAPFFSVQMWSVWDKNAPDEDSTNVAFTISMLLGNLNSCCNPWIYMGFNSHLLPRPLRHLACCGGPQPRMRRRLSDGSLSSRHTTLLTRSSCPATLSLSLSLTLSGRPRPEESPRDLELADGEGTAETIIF

Vasopressin V1a receptor = Vasopressin V1a receptor (Homo sapiens, UniProt P37288); assay: Displacement of [3H]AVP from human vasopressin V1a receptor expressed in CHO cells by scintillation counting; type: cell-based; method in brief: as §1
Homo sapiens [3] = species on record: Homo sapiens; assay: Selectivity ratio of Ki for human vasopressin V1b receptor over Ki for human vasopressin V2 receptor
Homo sapiens [4] = species on record: Homo sapiens; assay: Selectivity ratio of Ki for human vasopressin V1b receptor over Ki for human oxytocin receptor
Homo sapiens [5] = species on record: Homo sapiens; assay: Selectivity ratio of Ki for human vasopressin V1b receptor over Ki for human vasopressin V1a receptor
[6] = Ratio of AUC in brain to plasma in rat at 10 mg/kg, ip; type: ADME, organism-based; parameters: dose 10 mg/kg, route intraperitoneal; conditions: brain and plasma, read-out: Ratio AUC
[7] = Volume of distribution at steady state in rat at 2 mg/kg, iv; type: ADME, organism-based; parameters: dose 2 mg/kg, route intravenous; conditions: in vivo, read-out: Vdss
Rattus norvegicus = assay: Antidepressant activity in rat at 3 mg/kg, ip by forced swimming test; type: functional, organism-based; parameters: dose 3 mg/kg
[8] = Oral bioavailability in rat plasma at 10 mg/kg; type: ADME, organism-based
[9] = Clearance in rat plasma at 2 mg/kg, iv; type: ADME, organism-based; parameters: dose 2 mg/kg, route intravenous
[10] = Terminal half life in rat at 2 mg/kg, iv; type: ADME, organism-based; parameters: dose 2 mg/kg, route intravenous; conditions: in vivo, read-out: beta t1/2 (converted)

Sequence of Vasopressin V1a receptor (P37288 whole entry): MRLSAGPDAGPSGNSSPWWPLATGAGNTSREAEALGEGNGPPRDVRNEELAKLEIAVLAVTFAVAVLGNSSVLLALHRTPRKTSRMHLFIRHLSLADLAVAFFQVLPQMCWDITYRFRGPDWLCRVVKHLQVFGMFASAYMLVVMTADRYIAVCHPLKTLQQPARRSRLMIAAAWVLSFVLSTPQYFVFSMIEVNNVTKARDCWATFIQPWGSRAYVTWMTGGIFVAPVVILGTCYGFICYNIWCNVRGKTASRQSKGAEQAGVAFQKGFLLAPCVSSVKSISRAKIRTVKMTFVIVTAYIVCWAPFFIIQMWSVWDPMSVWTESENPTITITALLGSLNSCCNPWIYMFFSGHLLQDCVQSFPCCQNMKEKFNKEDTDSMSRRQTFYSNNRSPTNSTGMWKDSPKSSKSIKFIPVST
Sequence of Vasopressin V2 receptor (P30518 whole entry): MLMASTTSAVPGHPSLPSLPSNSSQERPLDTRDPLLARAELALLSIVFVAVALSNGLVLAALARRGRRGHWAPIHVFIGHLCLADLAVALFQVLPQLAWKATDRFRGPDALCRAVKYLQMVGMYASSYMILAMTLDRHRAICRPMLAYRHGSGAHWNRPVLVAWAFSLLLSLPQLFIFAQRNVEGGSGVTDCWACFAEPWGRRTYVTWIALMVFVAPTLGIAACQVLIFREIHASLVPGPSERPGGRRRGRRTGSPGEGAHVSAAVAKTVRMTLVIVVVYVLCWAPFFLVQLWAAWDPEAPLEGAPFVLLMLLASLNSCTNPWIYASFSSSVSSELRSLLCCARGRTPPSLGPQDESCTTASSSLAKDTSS

| Ki (Vasopressin V2 receptor) | microsomal CLint [1] | microsomal CLint [2] | Ki (Oxytocin receptor) | Ki (Vasopressin V1b receptor) | Ki (Vasopressin V1a receptor) | Ratio Ki (Homo sapiens [3]) | Ratio Ki (Homo sapiens [4]) | Ratio Ki (Homo sapiens [5]) | SMILES | Kp [6] | Vd [7] | Activity (Rattus norvegicus) | bioavailability [8] | clearance [9] | half-life [10] |
| --- | --- | --- | --- | --- | --- | --- | --- | --- | --- | --- | --- | --- | --- | --- | --- |
| > 1000 nM | 56 µL/min/mg | 76 µL/min/mg | 89 nM | 1.3 nM | 231 nM | – | – | – | COc1ccc(S(=O)(=O)N2C(=O)[C@@](c3cc(CN4CCN(C)CC4)ccc3OC)(N3CCC[C@H]3c3ncco3)c3cc(Cl)ccc32)cc1 | – | – | – | – | – | – |
| > 1000 nM | 106 µL/min/mg | 127 µL/min/mg | 28 nM | 0.08 nM | 101 nM | > 100 | > 100 | > 100 | COc1ccc(S(=O)(=O)N2C(=O)[C@@](c3ccc(CN4CCCC4)cc3OC)(N3CCC[C@H]3C(=O)N(C)C)c3cc(Cl)ccc32)cc1 | – | – | – | – | – | – |
| > 1000 nM | 117 µL/min/mg | 155 µL/min/mg | 45 nM | 0.81 nM | > 1000 nM | – | – | – | COc1ccc(S(=O)(=O)N2C(=O)[C@@](c3ccc(CN4CCCC4)cc3OC)(N3CCC[C@H]3C(=O)N(C)C)c3cc(Cl)ccc32)c(OC)c1 | – | – | – | – | – | – |
| > 1000 nM | 148 µL/min/mg | 394 µL/min/mg | 29 nM | 0.26 nM | 74 nM | – | – | – | COc1ccc(S(=O)(=O)N2C(=O)[C@@](c3cc(CN4CCCC4)ccc3OC)(N3CCC[C@H]3C(=O)N(C)C)c3cc(Cl)ccc32)c(OC)c1 | – | – | – | – | – | – |
| > 1000 nM | 164 µL/min/mg | 80 µL/min/mg | 170 nM | 1.2 nM | 193 nM | – | – | – | COc1ccc(S(=O)(=O)N2C(=O)[C@@](c3cc(CN4CCCC4)ccc3OC)(N3CCC[C@H]3c3ncco3)c3cc(Cl)ccc32)cc1 | – | – | – | – | – | – |
| > 1000 nM | 413 µL/min/mg | 158 µL/min/mg | – | 2.1 nM | 49 nM | – | – | – | COc1ccc(S(=O)(=O)N2C(=O)[C@@](c3cnccc3OC)(N3C[C@H](O)C[C@H]3C(=O)N(C)C)c3cc(Cl)ccc32)c(OC)c1 | – | – | – | – | – | – |
| 636 nM | 366 µL/min/mg | 203 µL/min/mg | 45 nM | 5.6 nM | 173 nM | – | – | – | COc1ccc(S(=O)(=O)N2C(=O)[C@@](c3cnc(OC)nc3OC)(N3C[C@H](O)C[C@H]3C(=O)N(C)C)c3cc(Cl)ccc32)c(OC)c1 | – | – | – | – | – | – |
| – | – | – | – | 101 nM | – | – | – | – | COc1ccc(S(=O)(=O)N2C(=O)[C@@](c3cccnc3OC)(N3CCCC3c3ncco3)c3cc(Cl)ccc32)c(OC)c1 (mixture of isomers) | – | – | – | – | – | – |
| > 1000 nM | 1030 µL/min/mg | 302 µL/min/mg | 271 nM | 26 nM | 500 nM | – | – | – | COc1ccc(S(=O)(=O)N2C(=O)[C@@](c3nccnc3OC)(N3C[C@H](O)C[C@H]3C(=O)N(C)C)c3cc(Cl)ccc32)c(OC)c1 | – | – | – | – | – | – |
| > 1000 nM | 446 µL/min/mg | 359 µL/min/mg | 62 nM | 3.8 nM | 219 nM | – | – | – | COc1ccc(S(=O)(=O)N2C(=O)[C@@](c3cccnc3OC)(N3CCC[C@H]3C(=O)N(C)C)c3cc(Cl)ccc32)c(OC)c1 | – | – | – | – | – | – |
| – | 476 µL/min/mg | 373 µL/min/mg | – | 276 nM | – | – | – | – | COc1ccc(S(=O)(=O)N2C(=O)[C@@](c3cccnc3OC)(N3CCCC3c3nccs3)c3cc(Cl)ccc32)c(OC)c1 (mixture of isomers) | – | – | – | – | – | – |
| > 1000 nM | 101 µL/min/mg | 506 µL/min/mg | 17 nM | 0.03 nM | 10 nM | > 100 | > 100 | > 100 | COc1ccc(S(=O)(=O)N2C(=O)[C@@](c3cc(CN4CCCC4)ccc3OC)(N3CCC[C@H]3C(=O)N(C)C)c3cc(Cl)ccc32)cc1 | – | – | – | – | – | – |
| – | 702 µL/min/mg | 183 µL/min/mg | – | 786 nM | – | – | – | – | COc1ccc(S(=O)(=O)N2C(=O)[C@@](c3cccnc3OC)(N3CCCC3c3ccccn3)c3cc(Cl)ccc32)c(OC)c1 (mixture of isomers) | – | – | – | – | – | – |
| – | – | – | – | > 10000 nM | – | – | – | – | COc1ccc(S(=O)(=O)N2C(=O)[C@@](c3cccnc3OC)(N3CCCC3c3ccccc3)c3cc(Cl)ccc32)c(OC)c1 (mixture of isomers) | – | – | – | – | – | – |
| – | – | – | – | > 10000 nM | – | – | – | – | COc1ccc(S(=O)(=O)N2C(=O)[C@@](c3cccnc3OC)(N3CCCC3c3cccs3)c3cc(Cl)ccc32)c(OC)c1 (mixture of isomers) | – | – | – | – | – | – |
| 618 nM | 446 µL/min/mg | 323 µL/min/mg | 42 nM | 1.3 nM | 55 nM | – | – | – | COc1ccc(S(=O)(=O)N2C(=O)[C@@](c3cccnc3OC)(N3C[C@H](O)C[C@H]3C(=O)N(C)C)c3cc(Cl)ccc32)c(OC)c1 | – | – | – | – | – | – |
| > 1000 nM | 56 µL/min/mg | 378 µL/min/mg | 7 nM | 0.04 nM | 15 nM | > 100 | > 100 | > 100 | COc1ccc(S(=O)(=O)N2C(=O)[C@@](c3ccc(CN4CCN(C)CC4)cc3OC)(N3CCC[C@H]3C(=O)N(C)C)c3cc(Cl)ccc32)cc1 | – | – | – | – | – | – |
| > 1000 nM | 62 µL/min/mg | 64 µL/min/mg | 135 nM | 3.9 nM | 243 nM | – | – | – | CNCc1ccc(OC)c([C@@]2(N3CCC[C@H]3c3ncco3)C(=O)N(S(=O)(=O)c3ccc(OC)cc3)c3ccc(Cl)cc32)c1 | 0.31 | 13 L/kg | Active | 68% | 50 mL/min/kg | 198 min |
| – | 356 µL/min/mg | 75 µL/min/mg | – | 20 nM | – | – | – | – | COc1ccc(S(=O)(=O)N2C(=O)[C@@](c3cccnc3OC)(N3CCC[C@H]3c3ncco3)c3cc(Cl)ccc32)cc1 | – | – | – | – | – | – |
| > 1000 nM | 217 µL/min/mg | 204 µL/min/mg | 115 nM | 2 nM | 289 nM | – | – | – | COc1ccc(S(=O)(=O)N2C(=O)[C@@](c3cc(CN(C)C)ccc3OC)(N3CCC[C@H]3c3ncco3)c3cc(Cl)ccc32)cc1 | – | – | – | – | – | – |
| > 1000 nM | 78 µL/min/mg | 414 µL/min/mg | 20 nM | 0.03 nM | 13 nM | > 100 | > 100 | > 100 | COc1ccc(S(=O)(=O)N2C(=O)[C@@](c3cc(CN4CCN(C)CC4)ccc3OC)(N3CCC[C@H]3C(=O)N(C)C)c3cc(Cl)ccc32)cc1 | – | – | – | – | – | – |

| SMILES | Ki (Vasopressin V2 receptor) | microsomal CLint [1] | microsomal CLint [2] | Ki (Oxytocin receptor) | Ki (Vasopressin V1b receptor) | Ki (Vasopressin V1a receptor) | Ratio Ki (Homo sapiens [3]) | Ratio Ki (Homo sapiens [4]) | Ratio Ki (Homo sapiens [5]) | Kp [6] | Vd [7] | Activity (Rattus norvegicus) | bioavailability [8] | clearance [9] | half-life [10] |
| --- | --- | --- | --- | --- | --- | --- | --- | --- | --- | --- | --- | --- | --- | --- | --- |
| COc1ccc(S(=O)(=O)N2C(=O)[C@@](c3ccccc3OC)(N3C[C@H](O)C[C@H]3C(=O)N(C)C)c3cc(Cl)ccc32)c(OC)c1 | – | 432 µL/min/mg | 343 µL/min/mg | – | – | – | – | – | – | 0.03 | 2.8 L/kg | – | 12% | 86.7 mL/min/kg | 30 min |

From ChEMBL document CHEMBL1777717, “Potent and selective oxindole-based vasopressin 1b receptor antagonists with improved pharmacokinetic properties” (Bioorg Med Chem Lett, 2011)
